Measured values from different studies.
Compare with care: the assays were run in different laboratories.

CCOCC(=O)N1CCC[C@H](C(=O)NCc2nc(-c3ccc(C)nc3)cs2)C1 — AUC (male Sprague-Dawley rat, plasma; oral, 3 mg/kg): 32 µM·h
COc1nc(-c2cccc(-c3ccccc3)c2C)ccc1CNCCNC(=O)CCCCCCCCCCC(=O)N1CCN(CCNC(=O)c2cc3c(=O)n4cccc(C)c4nc3n(CCc3cccs3)c2=N)CC1 — AUC(0-t) (male Sprague-Dawley rat, plasma; intraperitoneal, 4 mg/kg): 2440 ng·h/mL
CN(C)C(=O)c1cc2cnc(Nc3ccc(N4CCNCC4)cn3)nc2n1C1CCCC1 — AUC (male Sprague-Dawley rat, plasma; intraperitoneal, 100 mg/kg): 12200 ng·h/mL
Cc1c(S(=O)(=O)N2CCn3nccc3C2)cc(C(=O)NCc2c(F)ccnc2N2CCCC2)n1C — Papp (PAMPA): 16.8 ×10⁻⁶ cm/s
C=C(CC(=O)OCc1oc(=O)oc1C)C(=O)O — Papp (PAMPA; 10 µM, 4 h): ~15 ×10⁻⁶ cm/s
NCCOCC(=O)N1CCC[C@H](C(=O)NCc2nc(-c3ccc(C(F)(F)F)cc3)cs2)C1 — AUC (male Sprague-Dawley rat, plasma; oral, 3 mg/kg): 0.071 µM·h
C=C(CC(=O)OCOC(=O)OC(C)C)C(=O)OCOC(=O)OC(C)C — Papp (PAMPA; 10 µM, 4 h, pH 7.4): > 10 ×10⁻⁶ cm/s
CCOCC(=O)N1CCC[C@H](C(=O)NCc2nc(-c3ccc(C#N)nc3)cs2)C1 — AUC (male Sprague-Dawley rat, plasma; oral, 3 mg/kg): 21 µM·h
C[C@H]1Oc2cc(cnc2N)-c2c(nn(C)c2C#N)CN(C)C(=O)c2ccc(F)cc21 — AUC(0-inf) (male Sprague-Dawley rat, plasma; oral, 5 mg/kg, single dose): 1870 ng·h/mL
